A short description of assay [1]: Cytotoxicity against human SW620 cells assessed as inhibition of cell proliferation incubated for 72 hrs by MTS assay. As to conditions: SW-620, 72 h. The assay is classed as functional, cell-based. The method, boiled down: (§1)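 Cells in RPMI-1640 with 10% heat-inactivated FBS at 37°C, 5% CO2. Seeded at 4000 cells/well in triplicate and attached overnight. Exposed to various concentrations for 72 h. MTS added for a further 4 h; absorbance at 490 nm. IC50 = concentration for 50% growth inhibition, as mean ± SEM of three independent tests.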
(Tetrazolium assays rely on reduction of a dye to a coloured formazan, in cell work by metabolically active cells.)

Assay [2] relates to CT26. As to the kind of experiment: Cytotoxicity against mouse CT26 cells assessed as inhibition of cell proliferation incubated for 72 hrs by MTS assay. The assay is classed as functional, cell-based. As to conditions: CT26, 72 h. The method, boiled down: as §1
The nature of assay [3]: Cytotoxicity against human MGC803 cells assessed as inhibition of cell proliferation at 10 uM incubated for 72 hrs by MTS assay. As to conditions: MGC-803, 72 h. The assay is classed as functional. The method in brief:
(§2)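 Single-concentration MTS screen at 10 μM. Cells in RPMI-1640 with 10% FBS, seeded at 4000 cells/well in triplicate, attached overnight, then exposed for 72 h at 37°C, 5% CO2. MTS for 4 h; absorbance 490 nm. Reported as % inhibition.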

The nature of assay [4]: Cytotoxicity against human MGC803 cells assessed as inhibition of cell proliferation incubated for 72 hrs by MTS assay. The assay is classed as functional, cell-based. The note with it: MGC-803, 72 h. The method, boiled down:
as §1

Assay [5] can be described thus: Cytotoxicity against human SGC7901 cells assessed as inhibition of cell proliferation incubated for 72 hrs by MTS assay. The assay is classed as functional, cell-based. The note with it: SGC-7901, 72 h. The method in brief: as §1
A short description of assay [6]: Cytotoxicity against human SW620 cells assessed as inhibition of cell proliferation at 10 uM incubated for 72 hrs by MTS assay. The assay is classed as functional. As to conditions: SW-620, 72 h. The method in brief: as §2
Assay [7] has as its system CT26. The assay is described as follows: Cytotoxicity against mouse CT26 cells at 10 uM assessed as inhibition of cell proliferation incubated for 72 hrs by MTS assay. The assay is classed as functional. The note with it: CT26, 72 h. The method in brief:
as §2

The nature of assay [8]: Cytotoxicity against human SGC7901 cells assessed as inhibition of cell proliferation at 10 uM incubated for 72 hrs by MTS assay. The note with it: SGC-7901, 72 h. The assay is classed as functional. The method, boiled down:
as §2

Assay [9] in a line: Cytotoxicity against human GES-1 cells assessed as inhibition of cell proliferation incubated for 72 hrs by MTS assay. The assay is classed as functional, cell-based. The note with it: GES1, 72 h. The method in brief:
as §1

A word on the IC50: it is the midpoint of a concentration-inhibition curve. Broadly, the inhibition is the drop in the measured response relative to a control, in per cent.

For the compound `COc1cc(/C=C/C(=O)/C=C/c2ccc(C(C)(C)C)cc2)ccc1OCCCN1CCOCC1`, the IC50 in assay [1] worked out at 1.62 µM; in the assay with CT26 [2] it was 3.26 µM; in assay [4], 2.45 µM; in assay [5], 2.77 µM; in assay [9], 3.03 µM. For the same compound, the inhibition at 10 µM in assay [3] was 84.2%; in assay [6], 84.8%; with CT26 [7] it was 90.7%; in [8] it was 76.2%.
As for `COc1ccccc1/C=C/C(=O)/C=C/c1ccc(OCCBr)c(OC)c1`, the IC50 was found to be 4.43 µM in [1]; 4.51 µM in the assay on CT26 [2]; 5.52 µM in assay [4]; 4.52 µM in assay [5]; 4.04 µM in assay [9]. Further, the inhibition at 10 µM in assay [3] stood at 76.2%; in assay [6], 83.7%; with CT26 [7], 70.5%; in assay [8] it was 78.7%.
With `CCCN(CCC)CCCOc1ccc(/C=C2\CCC/C(=C\c3ccc(OCCCN(CCC)CCC)c(OC)c3)C2=O)cc1OC`, the inhibition at 10 µM in assay [3] was -18.4%; in assay [6], 10.3%; in the assay on CT26 [7], 8.04%; in assay [8] it was 2.83%.
With `COc1ccc(/C=C/C(=O)/C=C/c2ccc(OCCCN3CCOCC3)c(OC)c2)c(F)c1`, the inhibition at 10 µM was found to be 3.64% in assay [3], 79.3% in assay [6], 67.6% in the assay with CT26 [7] and 51.6% in [8].
`COc1cc(/C=C2\CC/C(=C\c3ccccc3C(F)(F)F)C2=O)ccc1OCCCN1CCOCC1`: the inhibition at 10 µM in assay [3] is 4.98%; in [6] it was 34.9%; in the assay on CT26 [7], 4.71%; in [8], 29.7%.
For the compound `COc1cc(/C=C2\CCC/C(=C\c3ccc(OCCBr)c(OC)c3)C2=O)ccc1OCCBr`, the half-maximal inhibitory concentration (IC50) was found to be 6.26 µM in assay [1]; 9.85 µM in the assay with CT26 [2]; 7.72 µM in [4]; 6.26 µM in assay [5]; 3.56 µM in assay [9]. For the same compound, the inhibition at 10 µM in assay [3] stood at 58.4%; in [6] it was 66.3%; with CT26 [7] it was 77.3%; in assay [8], 69.2%.
`O=C1/C(=C/c2ccc(OCCBr)cc2)CCC/C1=C\c1ccc(OCCBr)cc1`: the inhibition at 10 µM came out at 0.05% in assay [3], 0.12% in assay [6], 58.3% with CT26 [7] and 10.8% in assay [8].
`CCN(CC)CCCOc1ccc(/C=C2\CCC/C(=C\c3ccc(OCCCBr)c(OC)c3)C2=O)cc1OC`: the half-inhibitory concentration (IC50) in [1] worked out at 4.65 µM; in the assay on CT26 [2] it was 12.8 µM; in assay [4], 15.5 µM; in assay [5], 11.9 µM; in [9], 14.1 µM. Also, the inhibition at 10 µM in assay [3] was 87%; in assay [6] it was 85.3%; with CT26 [7], 92.3%; in assay [8], 86.4%.
With `COc1ccc(/C=C2\CCC/C(=C\c3ccc(OCCCN4CCOCC4)c(OC)c3)C2=O)cc1OC`, the half-maximal inhibitory concentration (IC50) in assay [1] was 3.81 µM; with CT26 [2] it was 2.99 µM; in [4], 8.61 µM; in assay [5] it was 2.87 µM; in assay [9], 8.17 µM. The inhibition at 10 µM came to 89.8% in assay [3], 83.6% in [6], 86.5% in the assay on CT26 [7] and 86.4% in [8].
Turning to `COc1cc(/C=C2\CC/C(=C\c3ccc(OCCBr)c(OC)c3)C2=O)ccc1OCCBr`, the inhibition at 10 µM in assay [3] worked out at 8.38%; in [6], 38.5%; with CT26 [7] it was 58.6%; in assay [8] it was 20.4%.
For `COc1cc(/C=C2\CCC/C(=C\c3cccc(OC)c3OC)C2=O)ccc1OCCCN1CCOCC1`, the inhibition at 10 µM is -9.26% in assay [3], 22.5% in assay [6], 57.2% in the assay on CT26 [7] and -6.53% in assay [8].
On to `COc1cc(/C=C/C(=O)/C=C/c2ccccc2Cl)ccc1OCCCN1CCOCC1`, for which the inhibition at 10 µM in [3] came out at 38.5%; in [6], 81.6%; in the assay with CT26 [7], 87.2%; in [8], 75.3%.
Taken in the same sequence, the figures for `COc1cc(/C=C/C(=O)/C=C/c2ccccc2C(F)(F)F)ccc1OCCCN1CCOCC1` were -2.85%, -3.21%, -24% and 3.22%.
As to `COc1cc(OC)c(/C=C/C(=O)/C=C/c2ccc(OCCCN3CCOCC3)c(OC)c2)c(OC)c1`, the inhibition at 10 µM in assay [3] came out at 5.96%; in [6] it was 33.9%; in the assay on CT26 [7] it was 65.8%; in [8], 9.22%.
Regarding `COc1cc(/C=C/C(=O)CC(=O)/C=C/c2ccc(O)c(OC)c2)ccc1O` [CURCUMIN], the half-inhibitory concentration (IC50) in [1] worked out at 12.5 µM; in the assay with CT26 [2], 7.7 µM; in assay [4] it was 31.4 µM; in [5], 24.4 µM; in [9] it was 27.9 µM.
Turning to `COc1cc(/C=C2\CCC/C(=C\c3ccc(OCCCN4CCN(C)CC4)c(OC)c3)C2=O)ccc1OCCCN1CCN(C)CC1`, the IC50 in assay [1] turned out to be 1.04 µM; in the assay on CT26 [2], 2.01 µM; in assay [4] it was 1.94 µM; in assay [5], 1.88 µM; in assay [9], 3.27 µM. Moreover, the inhibition at 10 µM in assay [3] was 77.5%; in assay [6] it was 86.7%; with CT26 [7], 109%; in assay [8], 84.8%.
Take `COc1cc(/C=C2\CCC/C(=C\c3ccc(OCCCN4CCOCC4)c(OC)c3)C2=O)ccc1OCCCN1CCOCC1`: the IC50 turned out to be 1.98 µM in [1]; 2.69 µM with CT26 [2]; 2.06 µM in assay [4]; 4.96 µM in assay [5]; 3.02 µM in assay [9]. Moreover, the inhibition at 10 µM in [3] was 78.1%; in assay [6], 85.7%; in the assay on CT26 [7], 93.3%; in assay [8], 81.8%.
As to `COc1ccccc1/C=C1\CCC/C(=C\c2ccc(OCCCN3CCOCC3)c(OC)c2)C1=O`, the inhibition at 10 µM in assay [3] was 2.3%; in [6] it was 22.9%; with CT26 [7], 31.6%; in [8], -0.33%.
For `COc1cc(/C=C/C(=O)/C=C/c2c(C)cc(C)cc2C)ccc1OCCCN1CCOCC1`, the concentration for half-maximal inhibition (IC50) in [1] was 3.38 µM; in the assay with CT26 [2], 7.01 µM; in assay [4] it was 8.46 µM; in [5], 7.67 µM; in [9] it was 8.06 µM. Also, the inhibition at 10 µM in [3] turned out to be 80.7%; in assay [6], 83.6%; in the assay with CT26 [7], 89.6%; in [8], 78.1%.
Consider `COc1cc(/C=C2\CC/C(=C\c3ccc(OCCCBr)c(OC)c3)C2=O)ccc1OCCCBr`, for which the inhibition at 10 µM in assay [3] was determined as 5.56%; in [6] it was 27.4%; in the assay with CT26 [7], 71%; in assay [8] it was 6.48%.
In the case of `COc1ccc(/C=C/C(=O)/C=C/c2ccc(OCCCN3CCOCC3)c(OC)c2)cc1OC`, the IC50 was 2.8 µM in assay [1]; 3.13 µM in the assay with CT26 [2]; 7.14 µM in assay [4]; 5.99 µM in [5]; 7.81 µM in assay [9]. In addition, the inhibition at 10 µM is 53.8% in assay [3], 84.8% in assay [6], 79.7% in the assay on CT26 [7] and 66.1% in assay [8].
In the case of `COc1cc(/C=C2\CCC/C(=C\c3ccc(OCCCN4CCCCC4)c(OC)c3)C2=O)ccc1OCCCBr`, the inhibition at 10 µM in assay [3] is 26.9%; in [6] it was 50%; with CT26 [7], 61.2%; in [8], 24.4%.
The like results for `O=C1/C(=C/c2ccc(OCCBr)cc2)CC/C1=C\c1ccc(OCCBr)cc1` were, in that order, 52%, 78.5%, 88.1% and 76%.
The like results for `COc1cc(/C=C/C(=O)/C=C/c2ccc(OCCCN3CCOCC3)c(OC)c2)ccc1OCCCN1CCOCC1` were, in that order, 44.5%, 84%, 89.7% and 67.5%.
Taken in the same sequence, the figures for `COc1cc(/C=C2\CCC/C(=C\c3ccc(OCCCBr)c(OC)c3)C2=O)ccc1OCCCBr` were -8.68%, 61.2%, 49.8% and 18.9%.
For `COc1cc(/C=C2\CCC/C(=C\c3ccc(OCCCN4CCN(C)CC4)c(OC)c3)C2=O)ccc1OCCCBr`, the inhibition at 10 µM in assay [3] is -7.15%; in [6] it was 48.1%; in the assay on CT26 [7] it was 37.3%; in [8], 15.7%.
For `COc1cc(/C=C2\CC/C(=C\c3ccc(OCCCn4ccnc4)c(OC)c3)C2=O)ccc1OCCCBr`, the inhibition at 10 µM amounted to 7.1% in assay [3], 65.7% in [6], 87.1% in the assay on CT26 [7] and 14% in [8].

Values taken from ChEMBL document CHEMBL3734694, “Design, synthesis, and anticancer evaluation of long-chain alkoxylated mono-carbonyl analogues of curcumin” (Eur J Med Chem, 2015).
